For one assay, the target named is T1, human ERAP1 (Homo sapiens, UniProt Q9NZ08, G346D/G514D/K528R/Q730E). The assay is described as follows: Peptide trimming assay. In kind it is biochemical. The conditions noted are these: 150 μM peptide, 3.5 μg ml^–1 ERAP1, 37°C, 50 mM Tris-HCl pH 7.8, 0.25 g L^–1 BSA, C18 RP-HPLC (Fig. 4a). A digest of the protocol:
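Human ERAP1 (allelic variant) was baculovirus-expressed, Ni-NTA purified and treated with carboxypeptidase A at room temperature in PBS. Substrates were HPLC-purified synthetic peptides with mass confirmed by MS. Reactions were stopped with 0.6% (v/v) TFA, and the supernatant was run on C18 RP-HPLC with an acetonitrile gradient in 0.03% (v/v) TFA. Percent substrate cleaved was taken from integrated peak areas.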
T1 sequence (Q9NZ08 whole entry G346D/G514D/K528R/Q730E): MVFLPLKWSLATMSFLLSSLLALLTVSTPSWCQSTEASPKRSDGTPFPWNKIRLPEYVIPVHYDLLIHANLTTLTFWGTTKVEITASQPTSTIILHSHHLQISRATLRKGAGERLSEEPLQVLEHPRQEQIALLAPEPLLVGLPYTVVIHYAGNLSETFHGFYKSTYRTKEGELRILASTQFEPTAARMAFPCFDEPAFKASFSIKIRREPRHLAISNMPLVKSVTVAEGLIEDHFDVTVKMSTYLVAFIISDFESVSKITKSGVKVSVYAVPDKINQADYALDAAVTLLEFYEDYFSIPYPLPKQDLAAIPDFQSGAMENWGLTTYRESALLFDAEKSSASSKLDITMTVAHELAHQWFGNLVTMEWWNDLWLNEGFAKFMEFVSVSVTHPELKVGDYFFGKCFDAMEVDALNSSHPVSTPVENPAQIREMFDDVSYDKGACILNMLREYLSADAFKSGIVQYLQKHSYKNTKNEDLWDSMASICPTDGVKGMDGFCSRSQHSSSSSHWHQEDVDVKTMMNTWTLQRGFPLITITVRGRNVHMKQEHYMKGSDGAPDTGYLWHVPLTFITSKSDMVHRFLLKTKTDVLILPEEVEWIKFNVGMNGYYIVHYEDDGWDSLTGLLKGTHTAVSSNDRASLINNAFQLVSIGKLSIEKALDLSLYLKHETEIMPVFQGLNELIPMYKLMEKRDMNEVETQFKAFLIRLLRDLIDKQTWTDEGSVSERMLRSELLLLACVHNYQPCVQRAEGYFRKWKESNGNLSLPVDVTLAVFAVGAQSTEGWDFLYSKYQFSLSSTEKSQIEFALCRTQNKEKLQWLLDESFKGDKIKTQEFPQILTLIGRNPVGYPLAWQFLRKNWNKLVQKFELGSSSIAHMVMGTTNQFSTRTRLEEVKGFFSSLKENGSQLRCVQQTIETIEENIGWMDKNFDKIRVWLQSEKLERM
Take FEKL: the “ERAP1 processing of SIINFEKL length variants” value is on record as “not long enough to be processed efficiently”.
With INFEKL, the “ERAP1 processing of SIINFEKL length variants” value is “not processed appreciably”.
Same read-out and setting: next, QLESIINFEKL: “processed efficiently”; SIINFEKL [reference compound]: “not long enough to be processed efficiently”.

The target of a further assay is T1, human ERAP1. The assay is described as follows: Activation of L-AMC hydrolysis by ERAP1 in the presence of peptides. In kind it is biochemical. The conditions noted are these: 100 μM L-AMC, 0–70 μM peptide, 0.87 μg ml^–1 ERAP1, 37°C (Fig. 6c,d).
On to L(N-Me)VAFKARAF [L^Me], for which the “Activation of ERAP1 hydrolysis of L-AMC by increasing peptide concentrations” value is “activated”.
Still for that read-out and setting: next, LVAFKARAF [L-peptide]: “activated”.
For R(N-Me)VAEAAFAE, the “Activation of ERAP1 hydrolysis of L-AMC by increasing peptide concentrations” value is “did not activate”.

Source of the values: publication PMC3087843 (Nature structural & molecular biology, 2011).
